Results pooled from the literature.

SMILES | target or system | observed | technique | concentration | notes | measurement | value
CNC(=O)c1cc(Oc2ccc(NC(=O)Nc3ccc(Cl)c(C(F)(F)F)c3)cc2)ccn1 | Salmonella | microbial growth |  |  | clinical isolate | MIC | > 100 µM
O=C1O[C@H]([C@@H](O)CO)C(O)=C1O |  | DPPH scavenging |  | 12.5 µg/mL |  | inhibition | 38.9%
COc1cc(-c2ccc(-c3ccc(C(=N)N)nc3)s2)cc(OC)c1OC | NCI/ADR-RES | cell growth or viability | SRB |  |  | GI50 | 5.2 µM
COc1cc(C=Cc2cc(-c3ccccc3)nc(O)n2)ccc1O |  | DPPH scavenging |  | 12.5 µg/mL |  | inhibition | 38.3%
O=S(=O)(Nc1nccs1)c1ccc(N=NN(O)c2ccccc2)cc1 |  | DPPH scavenging | absorbance | 20 µg/mL |  | inhibition | 24.1%
C[C@@H](O)[C@H]1C(=O)N2C(C(=O)O)=C(S[C@@H]3CN[C@H](C(=O)N(C)C)C3)[C@H](C)[C@H]12 | Serratia fonticola | microbial growth | broth dilution |  | clinical isolate | MIC | 32 µg/mL
CN(O)N=Nc1ccc(S(=O)(=O)Nc2nccs2)cc1 |  | DPPH scavenging | absorbance | 120 µg/mL |  | inhibition | 16.4%
COc1cc(C=CC(=O)CC(c2ccc([N+](=O)[O-])cc2)n2ccnc2)ccc1O (stereo not drawn) |  | DPPH scavenging |  | 50 µg/mL |  | inhibition | 61.4%
CCN(O)N=Nc1ccc(S(=O)(=O)Nc2nccs2)cc1 |  | DPPH scavenging | absorbance | 60 µg/mL |  | inhibition | 9.02%
O=C1O[C@H]([C@@H](O)CO)C(O)=C1O |  | DPPH scavenging | absorbance | 160 µM |  | inhibition | 70.9%
Cc1cccc(N(O)N=Nc2ccc(S(=O)(=O)Nc3cc(C)on3)cc2)c1 |  | DPPH scavenging | absorbance | 180 µg/mL |  | inhibition | 34.7%
Oc1ccc(Br)cc1C=NCCN1CCOCC1 |  | DPPH scavenging | absorbance | 80 µM |  | inhibition | 17.4%
